In ChEMBL document CHEMBL4011643, “Triaryl Benzimidazoles as a New Class of Antibacterial Agents against Resistant Pathogenic Microorganisms” (J Med Chem, 2017):
Converted amounts (≈) assume the structure as drawn.

Legend:
Enterococcus faecalis [1] = assay: Antibacterial activity against vancomycin-resistant Enterococcus faecalis NCTC 12201 after 20 hrs by broth microdilution method; format: functional; details: NCTC 12201, 20 h
Outline: (§1)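 Broth microdilution in Tryptic Soy Broth; growth read as OD600 after 20 h. MIC taken as the lowest drug concentration giving OD600 below 0.1. Run in triplicate.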

Staphylococcus aureus [2] = assay: Antibacterial activity against methicillin-resistant Staphylococcus aureus EMRSA-15 after 20 hrs by broth microdilution method; format: functional; details: EMRSA-15, 20 h; outline: as §1
[3] = Cytotoxicity against human HeLa cells assessed as cell viability at 25 uM after 24 hrs by MTT assay; format: cell-based; details: read-out: Activity
Outline: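 HeLa cells, 10000 per well, were grown at 37 °C in 5% CO2 and allowed to settle for 24 h. Compound was then added in triplicate for 24 h of continuous exposure. Viability was read by MTT colorimetry, with absorbance at 570 nm.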

Enterococcus faecium = assay: Antibacterial activity against vancomycin-resistant Enterococcus faecium NCTC 12204 after 20 hrs by broth microdilution method; format: functional; details: NCTC 12204, 20 h; outline: as §1
Staphylococcus aureus [4] = assay: Antibacterial activity against methicillin-sensitive Staphylococcus aureus ATCC 9144 after 20 hrs by broth microdilution method; format: functional; details: ATCC 9144, 20 h
Outline: (§2)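 Broth microdilution in Tryptic Soy Broth, done in triplicate. Growth was read as OD600 after 20 h. MIC is the lowest drug concentration giving OD600 below 0.1.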

Staphylococcus aureus [5] = assay: Antibacterial activity against methicillin-resistant Staphylococcus aureus MRSA252 after 20 hrs by broth microdilution method; format: functional; details: MRSA252, 20 h; outline: as §1
Enterococcus faecalis [6] = assay: Antibacterial activity against vancomycin-sensitive Enterococcus faecalis NCTC 775 after 20 hrs by broth microdilution method; format: functional; details: NCTC 775, 20 h; outline: as §2

SMILES	MIC (Enterococcus faecalis [1]) [µg/mL]	MIC (Staphylococcus aureus [2]) [µg/mL]	viability at 24 h, 25 µM [3] [%]	MIC (Enterococcus faecium) [µg/mL]	MIC (Staphylococcus aureus [4]) [µg/mL]	MIC (Staphylococcus aureus [5]) [µg/mL]	MIC (Enterococcus faecalis [6]) [µg/mL]
COC(=O)c1ccc2c(c1)nc(C)n2-c1ccc(-c2cccc(NC(=O)c3ccc4nc(C)[nH]c4c3)c2)cn1	> 32	> 32					
Cc1nc2cc(C(=O)NCCCN(C)C)ccc2n1-c1ccc(-c2cccc(NC(=O)c3ccc4nc(CCCN(C)C)[nH]c4c3)c2)cn1	32 to 64 (≈ 48.6 to 97.3 µM)	> 128	39	64 (≈ 97.3 µM)	> 128	> 128	> 128
Cc1nc2cc(C(=O)NCCCN(C)C)ccc2n1-c1ccc(Br)cn1	> 128	> 128					
CCN(CC)CCCNC(=O)c1ccc2c(c1)nc(C)n2-c1ccc(-c2cccc(NC(=O)c3ccc4nc(C)[nH]c4c3)c2)cn1	> 128	> 128					
Cc1nc2ccc(C(=O)Nc3cccc(-c4ccc(-n5c(C)nc6cc(C(=O)NCCCN7CCCC7)ccc65)nc4)c3)cc2[nH]1	> 128	> 128					
Cc1nc2ccc(C(=O)Nc3cccc(-c4ccc(-n5c(C)nc6cc(C(=O)NCCCN7CCOCC7)ccc65)nc4)c3)cc2[nH]1	> 128	> 128					
Cc1nc2cc(C(=O)NCCCN(C)C)ccc2n1-c1ccc(-c2cccc(NC(=O)c3ccccc3)c2)cn1	> 128	> 128					
